Test results published in ChEMBL document CHEMBL3580565, “Synthesis and Biological Evaluation of Cyclopentaquinoline Derivatives as Nonsteroidal Glucocorticoid Receptor Antagonists” (J Med Chem, 2015).

Assays:
Glucocorticoid receptor = molecular target: T1, Glucocorticoid receptor (Homo sapiens, UniProt P04150); experiment: Antagonist activity at human glucocorticoid receptor transfected in CHOK1 cells assessed as inhibition of dexamethasone-induced receptor transcriptional activity after 6 hrs by luciferase reporter gene assay; type: cell-based, CHO-K1
T1 sequence (P04150 whole entry): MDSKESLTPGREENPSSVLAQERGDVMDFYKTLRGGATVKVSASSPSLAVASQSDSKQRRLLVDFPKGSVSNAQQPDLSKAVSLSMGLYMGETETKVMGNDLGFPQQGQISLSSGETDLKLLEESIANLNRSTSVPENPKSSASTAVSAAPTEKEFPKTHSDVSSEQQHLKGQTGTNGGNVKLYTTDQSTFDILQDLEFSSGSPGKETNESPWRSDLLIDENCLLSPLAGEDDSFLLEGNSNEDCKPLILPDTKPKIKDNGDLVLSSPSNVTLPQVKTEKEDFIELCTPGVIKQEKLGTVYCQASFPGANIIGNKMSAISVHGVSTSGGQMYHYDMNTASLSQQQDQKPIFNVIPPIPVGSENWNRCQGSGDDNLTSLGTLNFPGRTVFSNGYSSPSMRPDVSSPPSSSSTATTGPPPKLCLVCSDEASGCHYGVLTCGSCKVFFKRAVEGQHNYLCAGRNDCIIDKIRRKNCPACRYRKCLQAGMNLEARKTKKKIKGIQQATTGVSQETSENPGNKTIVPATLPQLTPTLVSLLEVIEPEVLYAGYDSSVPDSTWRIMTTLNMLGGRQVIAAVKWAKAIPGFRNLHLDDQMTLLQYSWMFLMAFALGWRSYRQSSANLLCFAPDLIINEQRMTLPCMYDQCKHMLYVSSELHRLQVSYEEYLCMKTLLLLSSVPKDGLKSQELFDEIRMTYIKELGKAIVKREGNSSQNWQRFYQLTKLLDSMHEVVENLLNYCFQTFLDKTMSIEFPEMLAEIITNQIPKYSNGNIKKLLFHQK

Estrogen receptor = Estrogen receptor (Homo sapiens, UniProt P03372); experiment: Displacement of fluormone ES2 from human recombinant estrogen receptor-alpha expressed in insect Sf9 cells after 120 mins by fluorescence polarization assay
Procedure, shortened: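 Assay run at Cerep. Fluorescence polarization with Fluormone ES2 tracer, using recombinant human ERα expressed in Sf9 cells and ERβ expressed in Hi5 cells.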

Androgen receptor = molecular target: T2, Androgen receptor (Homo sapiens, UniProt P10275); experiment: Displacement of [3H]methyltrienolone from cytosolic fraction of androgen receptor in human […] cells after 24 hrs by scintillation counting analysis; type: cell-based
T2 sequence (P10275 whole entry): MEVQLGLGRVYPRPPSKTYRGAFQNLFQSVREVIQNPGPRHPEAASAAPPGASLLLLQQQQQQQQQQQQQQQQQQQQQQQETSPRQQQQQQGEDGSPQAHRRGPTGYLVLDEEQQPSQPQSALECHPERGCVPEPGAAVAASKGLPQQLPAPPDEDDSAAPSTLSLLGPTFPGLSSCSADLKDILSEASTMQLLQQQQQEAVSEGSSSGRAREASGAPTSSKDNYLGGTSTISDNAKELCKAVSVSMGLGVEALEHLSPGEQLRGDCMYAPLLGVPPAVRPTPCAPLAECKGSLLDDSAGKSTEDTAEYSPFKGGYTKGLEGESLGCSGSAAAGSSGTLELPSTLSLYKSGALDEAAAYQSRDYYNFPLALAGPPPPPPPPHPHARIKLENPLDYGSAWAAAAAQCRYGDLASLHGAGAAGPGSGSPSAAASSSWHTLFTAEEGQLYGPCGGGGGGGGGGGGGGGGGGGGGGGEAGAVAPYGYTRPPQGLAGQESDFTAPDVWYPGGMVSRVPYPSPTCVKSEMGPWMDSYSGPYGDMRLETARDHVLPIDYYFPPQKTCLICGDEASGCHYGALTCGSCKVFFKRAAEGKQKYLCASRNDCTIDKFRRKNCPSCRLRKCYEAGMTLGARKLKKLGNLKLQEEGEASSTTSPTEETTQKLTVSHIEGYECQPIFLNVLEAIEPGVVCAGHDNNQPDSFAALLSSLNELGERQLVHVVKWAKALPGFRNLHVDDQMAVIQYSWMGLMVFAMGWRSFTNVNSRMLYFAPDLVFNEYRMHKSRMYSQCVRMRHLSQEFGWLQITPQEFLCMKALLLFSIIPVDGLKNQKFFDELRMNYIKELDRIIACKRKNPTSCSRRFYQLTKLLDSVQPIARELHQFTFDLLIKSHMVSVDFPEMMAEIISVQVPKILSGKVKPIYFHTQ
Procedure, shortened: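 Assay run at Cerep. Binding of [³H]methyltrienolone to cytosolic androgen receptor from LNCaP cells.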

[1] = Cmax in Sprague-Dawley rat at 1 mg/kg, iv by LC/MS/MS analysis; type: ADME, organism-based; parameters: dose 1 mg/kg, route intravenous; details: in vivo
Procedure, shortened: (§1)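 Single intravenous dose to male Sprague–Dawley rats (n = 4). Jugular vein blood drawn at 0.05, 0.25, 0.5, 1, 2, 4, 8 and 24 h, heparin anticoagulant, plasma separated by centrifugation. Plasma drug level measured by LC/MS/MS.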

[2] = Cmax in Sprague-Dawley rat at 10 mg/kg, po by LC/MS/MS analysis; type: ADME, organism-based; parameters: dose 10 mg/kg, route oral; details: in vivo
Procedure, shortened: (§2)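 Male Sprague–Dawley rats dosed orally (n = 4). Jugular vein blood sampled at 0.25, 0.5, 1, 2, 4, 6 and 24 h into heparin, plasma obtained by centrifugation. Concentrations determined by LC/MS/MS.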

[3] = Half life in Sprague-Dawley rat at 1 mg/kg, iv by LC/MS/MS analysis; type: ADME, organism-based; details: in vivo; procedure, shortened: as §1
[4] = Half life in Sprague-Dawley rat at 10 mg/kg, po by LC/MS/MS analysis; type: ADME, organism-based; details: in vivo; procedure, shortened: as §2
[5] = AUC (0 to infinity) in Sprague-Dawley rat at 1 mg/kg, iv by LC/MS/MS analysis; type: ADME, organism-based; parameters: dose 1 mg/kg, route intravenous, time infinity; details: in vivo; procedure, shortened: as §1
[6] = Volume of distribution at steady state in Sprague-Dawley rat at 1 mg/kg, iv by LC/MS/MS analysis; type: ADME, organism-based; details: in vivo, read-out: Vdss; procedure, shortened: as §1
Plasma = experiment: Unbound plasma concentration in Sprague-Dawley rat at 30 mg/kg, po measured at 1 hr by LC/MS/MS analysis; type: ADME, organism-based; details: in vivo
Procedure, shortened: (§3)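 Male SD rats given 30 mg/kg orally (n = 3 per time point), killed at 1 and 3 h. Heparinized blood collected for plasma; brain rinsed in saline, weighed, homogenized in five volumes (w/v) saline. Plasma and brain levels by LC/MS/MS. Kp,uu,brain is the ratio of unbound brain to unbound plasma concentration.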

[7] = Unbound brain to plasma concentration ratio in Sprague-Dawley rat at 30 mg/kg, po measured at 1 hr by LC/MS/MS analysis; type: ADME, organism-based; details: brain and plasma, read-out: K(p,uu,brain); procedure, shortened: as §3
Rattus norvegicus [8] = experiment: Antidepressant-like activity in Wistar rat assessed as immobility time at 100 mg/kg, po administered at 1, 5, 23.5 hrs prior to testing measured for 5 mins by forced swimming test (reference value: 211.3 to 232.2 secs); type: functional
Rattus norvegicus [9] = experiment: Antidepressant-like activity in Wistar rat assessed as decrease in immobility time at 30 mg/kg, po administered at 1, 5, 23.5 hrs prior to testing measured for 5 mins by forced swimming test relative to vehicle-treated control; type: functional; parameters: scale not given: the % may be the effect or the level left
Rattus norvegicus [10] = experiment: Antidepressant-like activity in Wistar rat assessed as decrease in immobility time at 100 mg/kg, po administered at 1, 5, 23.5 hrs prior to testing measured for 5 mins by forced swimming test relative to vehicle-treated control; type: functional; parameters: scale not given: the % may be the effect or the level left

Sequence of Estrogen receptor (P03372 whole entry, looked up): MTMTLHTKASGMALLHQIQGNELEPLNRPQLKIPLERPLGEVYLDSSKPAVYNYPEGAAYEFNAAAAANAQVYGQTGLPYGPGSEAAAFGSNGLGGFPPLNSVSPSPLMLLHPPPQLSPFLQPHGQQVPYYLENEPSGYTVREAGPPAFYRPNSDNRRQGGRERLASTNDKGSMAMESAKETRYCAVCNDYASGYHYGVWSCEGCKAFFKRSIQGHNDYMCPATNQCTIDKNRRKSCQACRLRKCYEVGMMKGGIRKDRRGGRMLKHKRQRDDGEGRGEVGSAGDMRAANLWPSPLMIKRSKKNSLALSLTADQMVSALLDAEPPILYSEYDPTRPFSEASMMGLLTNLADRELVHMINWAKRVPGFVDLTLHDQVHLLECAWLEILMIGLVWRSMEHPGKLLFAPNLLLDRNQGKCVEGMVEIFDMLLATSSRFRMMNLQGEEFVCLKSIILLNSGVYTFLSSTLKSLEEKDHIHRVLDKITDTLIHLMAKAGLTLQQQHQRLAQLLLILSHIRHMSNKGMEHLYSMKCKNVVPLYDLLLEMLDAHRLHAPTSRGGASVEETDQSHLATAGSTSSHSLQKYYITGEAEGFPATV

IC50 (Glucocorticoid receptor): 0.03 µM
Ki (Estrogen receptor): > 2.3 µM
Ki (Androgen receptor): > 2.3 µM
Cmax [1]: 633 ng/mL
Cmax [2]: 273 ng/mL
half-life [3]: 3.2 h
half-life [4]: 4.6 h
AUC(0-inf) [5]: 460 ng·h/mL
Vd [6]: 6.13 L/kg
Cp(f) (Plasma): 14.1 nM
Kp uu at 1 h [7]: 1.8
SMILES: Cc1noc(C)c1-c1cc2c(c3c1CCC3)NC(C)(C)C(=O)C2(C)C
Time (Rattus norvegicus [8]): 187.3 s
Activity (Rattus norvegicus [9]): 75.9%
Activity (Rattus norvegicus [10]): 80.7%
